Assay results: the array DNA melting data of Ke et al. (doi:10.1101/2024.01.08.574731)

Key:
[1] = folding enthalpy; higher = less favourable; fluorescence melt of hairpins on a sequencing array, two-state fit; settings: sodium 0.088 M
Summary of the method: (§1)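 In 50 mM Na-HEPES pH 8.0 containing 25 mM NaCl, hairpins from the library on a sequenced MiSeq flow cell were imaged for Cy3 fluorescence at 2.5 °C steps up to 60 °C, with Cy3 and quencher oligos annealed. After normalisation to pre-quench Cy3 and to control constructs, two-state fits with bootstrapping gave melting temperature and folding enthalpy. Four replicates were combined by inverse-variance weighting, and fitted temperatures were shifted up by 9.35 °C to match UV melts.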

[2] = melting temperature; fluorescence melt of hairpins on a sequencing array, two-state fit, raised by 9.35 °C to match UV melts; settings: sodium 0.088 M
Summary of the method: as §1

GGTGAAGGAAACTTCGCC ((.((((....)))).))
folding enthalpy [1]: -45.2 kcal/mol | Tm [2]: 52.6 °C

GGTGAAGGAAACTTCGTC (..((((....))))..)
folding enthalpy [1]: -12 kcal/mol | Tm [2]: 26.6 °C

GGTGACCGAAAGGTTACC (((.(((....))).)))
folding enthalpy [1]: -40 kcal/mol | Tm [2]: 60.5 °C

GGTGACGAAAGTCAGACC ((((((....)))..)))
folding enthalpy [1]: -14.6 kcal/mol | Tm [2]: 44.6 °C

GGTGACGAAAGTCATACC ((((((....)))..)))
folding enthalpy [1]: -13.6 kcal/mol | Tm [2]: 40.7 °C

GGTGACGAAAGTCGACC ((((((....))).)))
folding enthalpy [1]: -23.1 kcal/mol | Tm [2]: 53.4 °C

GGTGACGAAAGTCGGACC ((((((....)))..)))
folding enthalpy [1]: -15.8 kcal/mol | Tm [2]: 42.1 °C

GGTGACGAAAGTCTAACC ((((((....)))..)))
folding enthalpy [1]: -18.2 kcal/mol | Tm [2]: 42.2 °C

GGTGAGAAATCACC (((((....)))))
folding enthalpy [1]: -27.6 kcal/mol | Tm [2]: 51 °C

GGTGAGCGAAAGCTTACC (((.(((....))).)))
folding enthalpy [1]: -26.7 kcal/mol | Tm [2]: 59.3 °C

GGTGAGGGAAACTTCGCC ((.((.(....).)).))
folding enthalpy [1]: -23.7 kcal/mol | Tm [2]: 35.7 °C

GGTGATACGAAAGTAACC (((..(((....))))))
folding enthalpy [1]: -11.7 kcal/mol | Tm [2]: 33.6 °C

GGTGATCCGAAAGGAACC (((..(((....))))))
folding enthalpy [1]: -18.7 kcal/mol | Tm [2]: 33.2 °C

GGTGATGGAAACATCGCC ((.((((....)))).))
folding enthalpy [1]: -45.2 kcal/mol | Tm [2]: 55.6 °C

GGTGCCCGAAAGGGACC (((.(((....))))))
folding enthalpy [1]: -21.5 kcal/mol | Tm [2]: 58.1 °C

GGTGCCGAAAGGCATACC ((((((....)))..)))
folding enthalpy [1]: -11.6 kcal/mol | Tm [2]: 48.2 °C

GGTGCCGAAAGGCCTACC ((((((....)))..)))
folding enthalpy [1]: -10.7 kcal/mol | Tm [2]: 39.6 °C

GGTGCGGGAAACCGTACC (((.(((....))).)))
folding enthalpy [1]: -44.7 kcal/mol | Tm [2]: 58.1 °C

GGTGCGGGAAACCGTGCC ((..(((....)))..))
folding enthalpy [1]: -46.1 kcal/mol | Tm [2]: 53.1 °C

GGTGCTGGAAACAGCGTC (..((((....))))..)
folding enthalpy [1]: -12.8 kcal/mol | Tm [2]: 41 °C

GGTGGACGAAAGTCAACC (((.(((....))).)))
folding enthalpy [1]: -40.3 kcal/mol | Tm [2]: 56.6 °C

GGTGGACGAAAGTCACC (((.(((....))))))
folding enthalpy [1]: -25.5 kcal/mol | Tm [2]: 55.3 °C

GGTGGCCGAAAGGCAACC (((.(((....))).)))
folding enthalpy [1]: -28.1 kcal/mol | Tm [2]: 66.5 °C

GGTGGCCGAAAGGCGACC (((.(((....))).)))
folding enthalpy [1]: -30.2 kcal/mol | Tm [2]: 66.2 °C

GGTGGCGAAAGCCACACC ((((((....)))..)))
folding enthalpy [1]: -6.43 kcal/mol | Tm [2]: 60 °C

GGTGGCGAAAGCCGGACC ((((((....)))..)))
folding enthalpy [1]: -12.1 kcal/mol | Tm [2]: 46.8 °C

GGTGGCGAAAGCCTAACC ((((((....)))..)))
folding enthalpy [1]: -16.5 kcal/mol | Tm [2]: 43.7 °C

GGTGGCGCGAAAGCGACC (((..(((....))))))
folding enthalpy [1]: -9.77 kcal/mol | Tm [2]: 52.8 °C

GGTGGCGGAAACACCACC (((((.(....).)))))
folding enthalpy [1]: -42.3 kcal/mol | Tm [2]: 53.8 °C

GGTGGGCGAAAGCCTACC (((.(((....))).)))
folding enthalpy [1]: -22.3 kcal/mol | Tm [2]: 65.6 °C

GGTGGGGAAACCCACC ((((((....))))))
folding enthalpy [1]: -42.9 kcal/mol | Tm [2]: 68.1 °C

GGTGGGGGAAACCCCGCC ((.((((....)))).))
folding enthalpy [1]: -27.5 kcal/mol | Tm [2]: 61.4 °C

GGTGGGGGAAACCCCGTC (..((((....))))..)
folding enthalpy [1]: -12 kcal/mol | Tm [2]: 38.2 °C

GGTGGGGGAAACTCCGCC ((.((.(....).)).))
folding enthalpy [1]: -26.4 kcal/mol | Tm [2]: 49.6 °C

GGTGGTGGAAACGTCACC ((((..(....)..))))
folding enthalpy [1]: -23.4 kcal/mol | Tm [2]: 44.5 °C

GGTGTACGAAAGTAACC (((.(((....))))))
folding enthalpy [1]: -24.5 kcal/mol | Tm [2]: 47.8 °C

GGTGTAGGAAACTGTACC (((..((....))..)))
folding enthalpy [1]: -19.3 kcal/mol | Tm [2]: 29.6 °C

GGTGTATCGAAAGATACC (((..(((....))))))
folding enthalpy [1]: -14.7 kcal/mol | Tm [2]: 43.3 °C

GGTGTCCCGAAAGGGACC (((..(((....))))))
folding enthalpy [1]: -9.51 kcal/mol | Tm [2]: 49.5 °C

GGTGTCGAAAGACATACC ((((((....)))..)))
folding enthalpy [1]: -13.9 kcal/mol | Tm [2]: 43.5 °C

GGTGTCGAAAGACCAACC ((((((....)))..)))
folding enthalpy [1]: -15.3 kcal/mol | Tm [2]: 37.5 °C

GGTGTCGAAAGACCTACC ((((((....)))..)))
folding enthalpy [1]: -16.1 kcal/mol | Tm [2]: 33.8 °C

GGTGTCGAAAGACGGACC ((((((....)))..)))
folding enthalpy [1]: -16.6 kcal/mol | Tm [2]: 40.3 °C

GGTGTCGGAAACGACATC (.(((((....))))).)
folding enthalpy [1]: -26.8 kcal/mol | Tm [2]: 54 °C

GGTGTGAAAACACC (((((....)))))
folding enthalpy [1]: -30.9 kcal/mol | Tm [2]: 57.3 °C
